Bioassay records deposited in PubChem by The Scripps Research Institute Molecular Screening Center.
TAAR1 antagonist: human TAAR1 antagonists, primary screen, Fluo-8 calcium fluorescence, CHO RD-HGA16 cells; 360,000 tested, 1.5% active; antagonist; AID 624466, 2012; Trace amine-associated receptor 1 (Homo sapiens), Q96RJ0; inhibition, % at 3 µM;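 active = inhibition above a per-plate cutoff, the mean inhibition of test compounds on that plate plus 3 SD, cut at about 49% in these data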;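 note: 0% = DMSO plus EC80 beta-PEA response and 100% = DMSO alone without agonist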
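Test system: CHO RD-HGA16 cells bearing hTAAR1 | Reagent: β-PEA, EC80 | Compound dosing: 3 µM, single point | Schedule: Dye loading 75 min at 37 °C, then 30 min room temperature | Signal: Calcium fluorescence with Fluo-8 | Evaluation: Percent inhibition of PEA-evoked calcium signal, max/basal emission ratio | Control set: DMSO-only wells and EC80 β-PEA-stimulated wells | Repeats: Singlicate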
GPR7 antagonist: GPR7 receptor antagonists, primary screen, cell-based, fluorescence, single concentration. 290,000 tested, 1.1% active. GPR7-expressing cells, fluorescence antagonist assay. Neuropeptides B/W receptor type 1 (Homo sapiens), P48145. inhibition, % at 4.4 µM; in the data active = inhibition above about 16%, passing the limit was not always enough;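 note: cells stimulated with the agonist NPW; 0% = agonist with vehicle and 100% = vehicle without agonist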
Target sequence (P48145 whole entry, looked up): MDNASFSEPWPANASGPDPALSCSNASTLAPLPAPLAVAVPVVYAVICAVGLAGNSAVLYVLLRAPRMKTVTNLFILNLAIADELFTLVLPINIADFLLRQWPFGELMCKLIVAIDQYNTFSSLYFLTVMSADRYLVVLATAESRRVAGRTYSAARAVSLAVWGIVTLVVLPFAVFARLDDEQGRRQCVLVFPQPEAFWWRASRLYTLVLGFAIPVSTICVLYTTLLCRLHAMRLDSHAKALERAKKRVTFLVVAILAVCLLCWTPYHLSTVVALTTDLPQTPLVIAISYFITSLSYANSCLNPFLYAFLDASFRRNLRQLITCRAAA
CHO parental Ca: ATP-evoked calcium signal inhibitors, parental CHO, primary screen, counter-screen for OX1R antagonist project, cell-based, fluorescence, Fluo-8 calcium dye | AID 463079, 2010 | inhibition, % at 5.6 µM | 330,000 tested, 0.63% active | parental CHO-K1, ATP-induced calcium, Fluo-8 fluorescence;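 active = inhibition above that plate's mean sample inhibition plus 3 SD, cut at about 26% in these data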;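 note: 0% = ATP-challenged DMSO wells and 100% = DMSO wells without ATP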
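Assay system – parental CHO cells · Reagent – ATP stimulus · Detection – intracellular calcium via Fluo-8 no-wash fluorescent dye · Evaluation – percent inhibition of ATP-evoked calcium rise, normalized to controls · Controls – ATP wells versus no-ATP DMSO wells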
OX1R antag-1: antagonists of human orexin 1 receptor (OX1R); Orexin/Hypocretin receptor type 1 (Homo sapiens), O43613; OX1R-expressing cells, FRET antagonist read-out; inhibition, % at 6.6 µM; 330,000 tested, 1.8% active; in the data active = inhibition mostly above about 38%, no sharp cut-off; inactive = mostly below about 40%;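 note: 0% = agonist challenge alone and 100% = reference antagonist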
Target sequence (O43613 whole entry, looked up): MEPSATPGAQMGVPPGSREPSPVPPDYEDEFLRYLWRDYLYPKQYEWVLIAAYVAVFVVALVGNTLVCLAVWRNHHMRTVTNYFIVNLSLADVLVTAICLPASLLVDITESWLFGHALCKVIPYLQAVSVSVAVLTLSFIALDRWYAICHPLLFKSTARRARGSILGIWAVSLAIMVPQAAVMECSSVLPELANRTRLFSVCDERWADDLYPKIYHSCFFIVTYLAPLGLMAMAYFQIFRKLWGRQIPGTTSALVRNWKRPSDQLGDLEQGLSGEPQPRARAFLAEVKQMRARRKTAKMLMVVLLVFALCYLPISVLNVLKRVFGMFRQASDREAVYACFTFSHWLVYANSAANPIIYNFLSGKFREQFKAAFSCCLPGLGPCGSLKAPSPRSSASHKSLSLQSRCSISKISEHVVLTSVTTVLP
TAAR1 ag: human TAAR1 agonists, primary screen, Fluo-8 calcium fluorescence, CHO RD-HGA16 cells. Trace amine-associated receptor 1 (Homo sapiens), Q96RJ0. vehicle wells 0%, saturating PEA agonist 100%. activation, % at 3 µM. 360,000 tested, 0.99% active. AID 624467, 2012;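 active = activation above the mean activation of all test compounds in the run plus 3 SD, cut at about 38% in these data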
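test system = CHO RD-HGA16 cells carrying human TAAR1 plus Gα16 | schedule = 17-24 h seeding, 75 min 37 °C dye, 30 min RT | compound dosing = 3 µM single concentration | control set = DMSO and PEA EC100 | replicates = n 1 | signal = Fluo-8 fluorescence, 5 s baseline then 140 s kinetic read | measure = percent activation vs PEA EC100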
OX1R antag-2: OX1R (HCRTR1) antagonists, primary screen, fluorescence, CHO/OX1R cells, Fluo-8 calcium, orexin A; Fluo-8 calcium fluorescence; inhibition, % at 5 µM; 330,000 tested, 0.43% active;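 active = inhibition above its plate's threshold, mean inhibition of all tested compounds on the plate plus 3 SD, cut at about 37% in these data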;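 note: 0% = orexin A challenge wells and 100% = SB-334867-A antagonist wells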
* marks the source's active call; other numbers are inactive results; / = no result shown. The list is not random: actives were taken first. Their share in the collection is about 4.5%.

SMILES	TAAR1 antagonist	GPR7 antagonist	CHO parental Ca	OX1R antag-1	TAAR1 ag	OX1R antag-2
COc1ccc(-c2cc(NC(=O)Cc3c[nH]c4ccccc34)ccc2N(C)c2cccnc2)cc1F	16.8	/	/	/	4.0	/
Cc1nnsc1C(=O)N1CCCC(N2CCN(c3ccc(F)cc3)CC2)C1 (configuration not stated)	-9.5	-4.9	-2.9	0.5	2.0	-14.4
CC(=O)N1CCN=C1SCc1cccc(C)c1	-23.3	-8.9	-9.3	10.5	-0.2	-15.5
COc1cccc(/C=C2\SC(=S)N(CCCC(=O)Nc3ccc(C(=O)O)cc3)C2=O)c1	-19.0	-9.7	-14.5	-0.3	4.3	-15.6
CCCCNC(=O)COC(=O)CNC(=O)c1cc(Cl)cc([N+](=O)[O-])c1	-6.2	0.0	-8.8	76.8*	0.5	-8.6
COc1ccc(S(=O)(=O)CC2(O)CCN(C(=O)CC(C)C)CC2)cc1	-3.4	-5.7	4.2	4.4	1.4	-11.7
Cc1cc(C)cc(OCC(=O)N2N=C(C(F)(F)F)CC2(O)C(C)(C)C)c1 (configuration not stated)	19.3	-11.5	39.7*	8.3	12.0	8.2
Cc1cc(CN(C)C(=O)c2cc(COc3ccc4ncccc4c3)on2)on1	-16.9	3.2	28.6*	12.2	4.1	10.6
COc1ccc(OC)c(NC(=O)C2(C)CCN2C(=O)C2(c3ccc(Cl)cc3)CCC2)c1 (configuration not stated)	0.1	/	/	/	-0.4	/
Cc1cccc(CN2[C@@H](C)[C@H](c3ccccc3)Oc3cc(Br)ccc3S2(=O)=O)c1	-13.8	/	/	/	3.1	/
Cc1c(C(=O)O)c(=O)n(-c2ccccc2)n1-c1ccccc1	-4.4	-1.9	-12.6	15.0	1.9	3.8
CN(C)S(=O)(=O)c1cccc(NC(=O)c2cc(-c3cccs3)nc3ccccc23)c1	64.5*	-1.0	-2.2	26.4	16.3	-2.8
CCOc1ccc(NC(=O)CN(C)C(=O)c2cc(-c3ccc(OC)cc3)nc3ccccc23)cc1OCC	56.1*	/	-10.6	47.8	10.6	-13.8
O=[N+]([O-])c1cc(-c2ncccn2)cs1	-14.2	-8.8	-1.4	51.3*	1.7	3.8
CCn1c(SCC(=O)Nc2cccc(NC(C)=O)c2)nnc1-c1ccco1	-25.5	-5.8	-10.3	9.4	1.2	-22.9
Cc1cccc(C)c1OCC(O)CN (configuration not stated)	-16.2	-11.3	-13.3	16.6	41.2*	-9.4
O=C(COc1ccccc1F)c1ccc(O)cc1O	6.5	-7.7	5.7	13.2	1.1	-3.4
CCNC(=O)N1C[C@H]2CON(C)[C@H]2C[C@H]1c1ccc(N2CCCCC2)cc1	-17.7	/	/	/	1.5	/
O=C(CSc1nnc(-c2cccs2)n1Cc1ccccc1)NCc1ccc2c(c1)OCO2	7.9	2.2	-21.7	62.0*	-0.6	-23.2
Cc1c(Cl)cnc(NC(=O)COC(=O)c2ccc([N+](=O)[O-])s2)c1Cl	4.7	-8.6	-14.1	62.9*	-0.3	-20.2
C[C@H]1COc2cccc(N3CCC[C@H]3CO)c2S(=O)(=O)N1	-15.8	/	/	/	0.9	/
CC(=O)Nc1ccc(OCC(=O)Nc2ccc(Cl)c(S(=O)(=O)N3CCOCC3)c2)cc1	44.8	/	29.0*	18.6	13.6	54.0*
O=S(=O)(Nc1cccc(-c2cn3c(n2)SCC3)c1)c1cccs1	-0.6	-5.8	-3.1	55.9*	0.0	0.7
COC(=O)/C=C1\Nc2ccc(Cl)cc2C(=O)NC1=O	-16.5	/	/	/	-0.3	/
C#CCN1CC(COc2ccccc2)OCCS1(=O)=O (configuration not stated)	0.6	/	/	/	1.8	/
SMILES	TAAR1 antagonist	GPR7 antagonist	CHO parental Ca	OX1R antag-1	TAAR1 ag	OX1R antag-2
O=[N+]([O-])c1ccccc1N/N=C/c1c[nH]c2ccccc12	1.0	-10.4	-6.7	49.6	-1.8	2.9
COc1ccc(-c2cc(C(=O)N3CCCCC3)c3ccccc3n2)cc1	15.0	/	-34.7	6.6	5.7	-20.1
Cc1ccccc1-c1cnc(C(O)c2cc(Cl)cc(Cl)c2)[nH]1 (configuration not stated)	21.9	/	/	/	6.0	/
Cc1cccc(N2CCN(C(=O)c3ccc(S(=O)(=O)N(C)c4ccccc4)cc3)CC2)c1C	-3.7	/	-13.5	20.1	-2.1	27.0
CCOC(=O)c1c(NC(=O)C2C3CCC(O3)C2C(=O)O)sc2c1CCCC2 (configuration not stated)	4.9	-8.4	-5.9	18.1	-0.7	-18.9
O=C(CCCn1c(=O)c2cccn2c2cccnc21)NCc1cccc(Br)c1	26.1	18.6	-4.9	31.1	3.7	-1.8
CN=C1SC(CC(=O)NCCc2ccc(OC)c(OC)c2)C(=O)N1C (configuration not stated)	-24.3	8.5	100.7*	3.6	0.7	104.4*
O=C(NCc1ccc(F)cc1)c1cc(-c2ccco2)on1	20.3	3.1	31.6*	2.4	37.7*	37.6
CNC(C)C#Cc1ccc2oc3cccc(OC)c3c(=O)c2c1 (configuration not stated)	7.4	9.0	-19.7	47.8*	1.4	-3.8
O=C(O)C1CCCCC1C(=O)NCc1ccccc1 (configuration not stated)	-11.0	4.3	-0.8	4.6	4.3	-7.6
C/C(=N\NC(=O)C1CC1)c1ccc(N2CCOCC2)cc1	-1.9	16.5*	16.4	16.4	0.7	-0.5
COc1ccc(CCNC(=O)COc2ccc(S(=O)(=O)N3CCOCC3)cc2)cc1	9.0	-2.5	-3.4	7.3	0.9	10.3
Cc1cc(C)cc(NC(=S)/C(=C(\[O-])c2ccc(Cl)cc2Cl)[n+]2ccccc2)c1	2.9	16.1*	-12.4	6.2	-1.1	-26.6
O=C(CNC(=O)c1nc[nH]c1C(=O)N1CCc2ccccc2C1)OCc1ccccc1	61.9*	-10.9	-15.7	32.8	21.0	-17.3
CC(=O)c1ccc(Sc2nnnn2-c2ccccc2)c([N+](=O)[O-])c1	-9.1	-2.5	1.7	47.8	7.2	-4.4
Cc1cc(C(=O)N/N=C/c2c(C)[nH]c3ccccc23)n[nH]1	-36.1	-8.3	-7.9	11.2	10.7	-3.5
O=C(NCc1ccccc1)C(c1ccccc1)n1c(-c2ccccn2)nc2ccccc21 (configuration not stated)	-27.7	/	/	/	1.0	/
CCOC(=O)c1ccc(NC(=O)c2nc[nH]c2C(=O)NCCCCCNC(=O)OC(C)(C)C)cc1	55.7*	/	-9.1	9.7	13.6	-38.5
CC1=C[C@@H]2[C@H]3C(=O)N(Cc4ccccc4)C(=O)[C@H]3[C@@H]1[C@@H]1O[C@@]3(C(=O)N(C)c4ccccc43)C3=C(CCCC3=O)N21	-2.8	/	/	/	8.5	/
